Source: ChEMBL document CHEMBL2401735, “Synthesis and cytotoxicity of novel (thiazol-2-yl)hydrazine derivatives as promising anti-Candida agents” (Eur J Med Chem, 2013)
Values after ≈ are worked out from the molar mass of the structure shown.

Tested on: Pichia kudriavzevii
Assay: Anticandida activity against Candida krusei clinical isolate assessed as growth inhibition after 24 hrs by broth microdilution method
Format: functional
Conditions: not given
Procedure, shortened: (§1)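 Clinical Candida isolates subcultured for purity and optimal growth before testing; compounds dissolved in DMSO. Broth microdilution per NCCLS in Sabouraud dextrose broth, serial dilutions, inoculum about 10³/mL, with growth control and medium-only control; 24 h incubation at 37 °C. MIC is the lowest concentration giving complete visible inhibition.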

SMILES | MIC [µg/mL]
C=CCC/C(C)=N/Nc1nc(-c2ccc(OC)cc2)cs1 | 2 (≈ 6.64 µM)
Clc1ccc(-c2csc(NN=C3CCCCCCC3)n2)c(Cl)c1 | 2 (≈ 5.43 µM)
CCC/C(C)=N/Nc1nc(-c2ccc(OC)cc2)cs1 | 2 (≈ 6.91 µM)
CCCCCC/C(C)=N/Nc1nc(-c2ccc(OC)cc2)cs1 | 16 (≈ 48.3 µM)

Tested on: Candida albicans
Assay: Anticandida activity against Candida albicans clinical isolate assessed as growth inhibition after 24 hrs by broth microdilution method
Format: functional
Conditions: not given
Procedure, shortened: as §1

SMILES | MIC [µg/mL]
C=CCC/C(C)=N/Nc1nc(-c2ccc(OC)cc2)cs1 | 0.5 (≈ 1.66 µM)
Clc1ccc(-c2csc(NN=C3CCCCCCC3)n2)c(Cl)c1 | 0.5 (≈ 1.36 µM)
CCC/C(C)=N/Nc1nc(-c2ccc(OC)cc2)cs1 | 0.25 (≈ 0.864 µM)
CCCCCC/C(C)=N/Nc1nc(-c2ccc(OC)cc2)cs1 | 8 (≈ 24.1 µM)

Tested on: Escherichia coli
Assay: Antibacterial activity against Escherichia coli assessed as growth inhibition after 18 to 22 hrs by broth microdilution method
Format: functional
Conditions: not given
Procedure, shortened: (§2)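 Bacterial isolates subcultured for purity, identified conventionally. Broth microdilution per NCCLS in Mueller-Hinton II broth; plates with growth control (no compound) and medium-only control, incubated 18-22 h at 35 °C. MIC taken as lowest concentration giving complete growth inhibition by unaided eye.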

SMILES | MIC [µg/mL]
C=CCC/C(C)=N/Nc1nc(-c2ccc(OC)cc2)cs1 | > 256
Clc1ccc(-c2csc(NN=C3CCCCCCC3)n2)c(Cl)c1 | > 256
CCC/C(C)=N/Nc1nc(-c2ccc(OC)cc2)cs1 | > 256
CCCCCC/C(C)=N/Nc1nc(-c2ccc(OC)cc2)cs1 | > 256

Tested on: Staphylococcus warneri
Assay: Antibacterial activity against Staphylococcus warneri assessed as growth inhibition after 18 to 22 hrs by broth microdilution method
Format: functional
Conditions: not given
Procedure, shortened: as §2

SMILES | MIC [µg/mL]
C=CCC/C(C)=N/Nc1nc(-c2ccc(OC)cc2)cs1 | > 256
Clc1ccc(-c2csc(NN=C3CCCCCCC3)n2)c(Cl)c1 | > 256
CCC/C(C)=N/Nc1nc(-c2ccc(OC)cc2)cs1 | > 256
CCCCCC/C(C)=N/Nc1nc(-c2ccc(OC)cc2)cs1 | > 256

Tested on: Streptococcus alpha-hemolyticus
Assay: Antibacterial activity against Streptococcus alpha-hemolyticus assessed as growth inhibition after 18 to 22 hrs by broth microdilution method
Conditions: not given

SMILES | MIC [µg/mL]
C=CCC/C(C)=N/Nc1nc(-c2ccc(OC)cc2)cs1 | > 256
Clc1ccc(-c2csc(NN=C3CCCCCCC3)n2)c(Cl)c1 | > 256
CCC/C(C)=N/Nc1nc(-c2ccc(OC)cc2)cs1 | > 256
CCCCCC/C(C)=N/Nc1nc(-c2ccc(OC)cc2)cs1 | > 256

Tested on: Candida parapsilosis
Assay: Anticandida activity against Candida parapsilosis clinical isolate assessed as growth inhibition after 24 hrs by broth microdilution method
Format: functional
Conditions: Lodderomyces parapsilosis
Procedure, shortened: as §1

SMILES | MIC [µg/mL]
C=CCC/C(C)=N/Nc1nc(-c2ccc(OC)cc2)cs1 | 2 (≈ 6.64 µM)
Clc1ccc(-c2csc(NN=C3CCCCCCC3)n2)c(Cl)c1 | 8 (≈ 21.7 µM)
CCC/C(C)=N/Nc1nc(-c2ccc(OC)cc2)cs1 | 2 (≈ 6.91 µM)
CCCCCC/C(C)=N/Nc1nc(-c2ccc(OC)cc2)cs1 | 16 (≈ 48.3 µM)

Tested on: Enterobacter sp.
Assay: Antibacterial activity against Enterobacter spp. assessed as growth inhibition after 18 to 22 hrs by broth microdilution method
Format: functional
Conditions: not given
Procedure, shortened: as §2

SMILES | MIC [µg/mL]
C=CCC/C(C)=N/Nc1nc(-c2ccc(OC)cc2)cs1 | > 256
Clc1ccc(-c2csc(NN=C3CCCCCCC3)n2)c(Cl)c1 | > 256
CCC/C(C)=N/Nc1nc(-c2ccc(OC)cc2)cs1 | > 256
CCCCCC/C(C)=N/Nc1nc(-c2ccc(OC)cc2)cs1 | > 256

Tested on: not listed separately
Assay: Cytotoxicity against human Hep2 cells assessed as cell survival fraction at 0.05 ug/ml after 24 hrs by trypan blue exclusion assay (reference value: 97 to 98%)
Format: cell-based
Conditions: HEp-2 cells, read-out: Survival

SMILES | viability at 24 h, 0.05 ug/ml [%]
C=CCC/C(C)=N/Nc1nc(-c2ccc(OC)cc2)cs1 | 91.2
Clc1ccc(-c2csc(NN=C3CCCCCCC3)n2)c(Cl)c1 | 93
CCC/C(C)=N/Nc1nc(-c2ccc(OC)cc2)cs1 | 90

Tested on: Candida tropicalis
Assay: Anticandida activity against Candida tropicalis clinical isolate assessed as growth inhibition after 24 hrs by broth microdilution method
Format: functional
Conditions: not given
Procedure, shortened: as §1

SMILES | MIC [µg/mL]
C=CCC/C(C)=N/Nc1nc(-c2ccc(OC)cc2)cs1 | 2 (≈ 6.64 µM)
Clc1ccc(-c2csc(NN=C3CCCCCCC3)n2)c(Cl)c1 | 2 (≈ 5.43 µM)
CCC/C(C)=N/Nc1nc(-c2ccc(OC)cc2)cs1 | 2 (≈ 6.91 µM)
CCCCCC/C(C)=N/Nc1nc(-c2ccc(OC)cc2)cs1 | 32 (≈ 96.5 µM)

Tested on: not listed separately
Assay: Cytotoxicity against human Hep2 cells assessed as cell survival fraction at 50 ug/ml after 24 hrs by trypan blue exclusion assay (reference value: 97 to 98%)
Format: cell-based
Conditions: HEp-2 cells, read-out: Survival

SMILES | viability at 24 h, 50 ug/ml [%]
C=CCC/C(C)=N/Nc1nc(-c2ccc(OC)cc2)cs1 | 0
Clc1ccc(-c2csc(NN=C3CCCCCCC3)n2)c(Cl)c1 | 0
CCC/C(C)=N/Nc1nc(-c2ccc(OC)cc2)cs1 | 0

Tested on: Staphylococcus aureus
Assay: Antibacterial activity against Staphylococcus aureus assessed as growth inhibition after 18 to 22 hrs by broth microdilution method
Format: functional
Conditions: not given
Procedure, shortened: as §2

SMILES | MIC [µg/mL]
C=CCC/C(C)=N/Nc1nc(-c2ccc(OC)cc2)cs1 | > 256
Clc1ccc(-c2csc(NN=C3CCCCCCC3)n2)c(Cl)c1 | > 256
CCC/C(C)=N/Nc1nc(-c2ccc(OC)cc2)cs1 | > 256
CCCCCC/C(C)=N/Nc1nc(-c2ccc(OC)cc2)cs1 | > 256

Tested on: not listed separately
Assay: Cytotoxicity against human Hep2 cells assessed as cell survival fraction at 0.5 ug/ml after 24 hrs by trypan blue exclusion assay (reference value: 97 to 98%)
Format: cell-based
Conditions: HEp-2 cells, read-out: Survival

SMILES | viability at 24 h, 0.5 ug/ml [%]
C=CCC/C(C)=N/Nc1nc(-c2ccc(OC)cc2)cs1 | 83
Clc1ccc(-c2csc(NN=C3CCCCCCC3)n2)c(Cl)c1 | 92.4
CCC/C(C)=N/Nc1nc(-c2ccc(OC)cc2)cs1 | 88

Tested on: [Candida] sake
Assay: Anticandida activity against Candida sake clinical isolate assessed as growth inhibition after 24 hrs by broth microdilution method
Format: functional
Conditions: Fermentozyma sake
Procedure, shortened: as §1

SMILES | MIC [µg/mL]
C=CCC/C(C)=N/Nc1nc(-c2ccc(OC)cc2)cs1 | 2 (≈ 6.64 µM)
Clc1ccc(-c2csc(NN=C3CCCCCCC3)n2)c(Cl)c1 | 2 (≈ 5.43 µM)
CCC/C(C)=N/Nc1nc(-c2ccc(OC)cc2)cs1 | 2 (≈ 6.91 µM)
CCCCCC/C(C)=N/Nc1nc(-c2ccc(OC)cc2)cs1 | 16 (≈ 48.3 µM)

Tested on: Klebsiella oxytoca
Assay: Antibacterial activity against Klebsiella oxytoca assessed as growth inhibition after 18 to 22 hrs by broth microdilution method
Format: functional
Conditions: not given
Procedure, shortened: as §2

SMILES | MIC [µg/mL]
C=CCC/C(C)=N/Nc1nc(-c2ccc(OC)cc2)cs1 | > 256
Clc1ccc(-c2csc(NN=C3CCCCCCC3)n2)c(Cl)c1 | > 256
CCC/C(C)=N/Nc1nc(-c2ccc(OC)cc2)cs1 | > 256
CCCCCC/C(C)=N/Nc1nc(-c2ccc(OC)cc2)cs1 | > 256

Tested on: Enterococcus faecalis
Assay: Antibacterial activity against […] assessed as growth inhibition after 18 to 22 hrs by broth microdilution method
Format: functional
Conditions: not given
Procedure, shortened: as §2

SMILES | MIC [µg/mL]
C=CCC/C(C)=N/Nc1nc(-c2ccc(OC)cc2)cs1 | > 256
Clc1ccc(-c2csc(NN=C3CCCCCCC3)n2)c(Cl)c1 | > 256
CCC/C(C)=N/Nc1nc(-c2ccc(OC)cc2)cs1 | > 256
CCCCCC/C(C)=N/Nc1nc(-c2ccc(OC)cc2)cs1 | > 256

Tested on: not listed separately
Assay: Cytotoxicity against human Hep2 cells assessed as cell survival fraction at 10 ug/ml after 24 hrs by trypan blue exclusion assay (reference value: 97 to 98%)
Format: cell-based
Conditions: HEp-2 cells, read-out: Survival

SMILES | viability at 24 h, 10 ug/ml [%]
C=CCC/C(C)=N/Nc1nc(-c2ccc(OC)cc2)cs1 | 72.4
Clc1ccc(-c2csc(NN=C3CCCCCCC3)n2)c(Cl)c1 | 87.5
CCC/C(C)=N/Nc1nc(-c2ccc(OC)cc2)cs1 | 75.5

Tested on: not listed separately
Assay: Cytotoxicity against human Hep2 cells assessed as reduction of cell viability after 24 hrs by trypan blue exclusion assay
Format: cell-based
Conditions: HEp-2 cells
Procedure, shortened: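 Hep2 cells in DMEM with 10% FBS, penicillin-streptomycin, 5% CO₂, 37 °C. Cells at 1 × 10⁵/mL exposed 24 h to seven concentrations (0.005-100 µg/mL), DMSO ≤0.5% final; controls were medium alone, DMSO, and 1 mM sodium nitroprusside. Cells scraped, allowed 30 min recovery, mixed 1:1 with 0.4% trypan blue, counted by hemocytometer by two operators.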

SMILES | CC50 at 24 h [µg/mL]
C=CCC/C(C)=N/Nc1nc(-c2ccc(OC)cc2)cs1 | 35 (≈ 116 µM)
Clc1ccc(-c2csc(NN=C3CCCCCCC3)n2)c(Cl)c1 | 41 (≈ 111 µM)
CCC/C(C)=N/Nc1nc(-c2ccc(OC)cc2)cs1 | 36 (≈ 124 µM)

Tested on: not listed separately
Assay: Cytotoxicity against human Hep2 cells assessed as cell survival fraction at 5 ug/ml after 24 hrs by trypan blue exclusion assay (reference value: 97 to 98%)
Format: cell-based
Conditions: HEp-2 cells, read-out: Survival

SMILES | viability at 24 h, 5 ug/ml [%]
C=CCC/C(C)=N/Nc1nc(-c2ccc(OC)cc2)cs1 | 84
Clc1ccc(-c2csc(NN=C3CCCCCCC3)n2)c(Cl)c1 | 90
CCC/C(C)=N/Nc1nc(-c2ccc(OC)cc2)cs1 | 83

Tested on: not listed separately
Assay: Cytotoxicity against human Hep2 cells assessed as cell survival fraction at 100 ug/ml after 24 hrs by trypan blue exclusion assay (reference value: 97 to 98%)
Format: cell-based
Conditions: HEp-2 cells, read-out: Survival

SMILES | viability at 24 h, 100 ug/ml [%]
C=CCC/C(C)=N/Nc1nc(-c2ccc(OC)cc2)cs1 | 0
Clc1ccc(-c2csc(NN=C3CCCCCCC3)n2)c(Cl)c1 | 0
CCC/C(C)=N/Nc1nc(-c2ccc(OC)cc2)cs1 | 0

Tested on: not listed separately
Assay: Cytotoxicity against human Hep2 cells assessed as cell survival fraction at 0.005 ug/ml after 24 hrs by trypan blue exclusion assay (reference value: 97 to 98%)
Format: cell-based
Conditions: HEp-2 cells, read-out: Survival

SMILES | viability at 24 h, 0.005 ug/ml [%]
C=CCC/C(C)=N/Nc1nc(-c2ccc(OC)cc2)cs1 | 94
Clc1ccc(-c2csc(NN=C3CCCCCCC3)n2)c(Cl)c1 | 94
CCC/C(C)=N/Nc1nc(-c2ccc(OC)cc2)cs1 | 92

Tested on: Proteus mirabilis
Assay: Antibacterial activity against Proteus mirabilis assessed as growth inhibition after 18 to 22 hrs by broth microdilution method
Format: functional
Conditions: not given
Procedure, shortened: as §2

SMILES | MIC [µg/mL]
C=CCC/C(C)=N/Nc1nc(-c2ccc(OC)cc2)cs1 | > 256
Clc1ccc(-c2csc(NN=C3CCCCCCC3)n2)c(Cl)c1 | > 256
CCC/C(C)=N/Nc1nc(-c2ccc(OC)cc2)cs1 | > 256
CCCCCC/C(C)=N/Nc1nc(-c2ccc(OC)cc2)cs1 | > 256

Tested on: Nakaseomyces glabratus
Assay: Anticandida activity against Candida glabrata clinical isolate assessed as growth inhibition after 24 hrs by broth microdilution method
Format: functional
Conditions: not given
Procedure, shortened: as §1

SMILES | MIC [µg/mL]
C=CCC/C(C)=N/Nc1nc(-c2ccc(OC)cc2)cs1 | 0.5 (≈ 1.66 µM)
Clc1ccc(-c2csc(NN=C3CCCCCCC3)n2)c(Cl)c1 | 2 (≈ 5.43 µM)
CCC/C(C)=N/Nc1nc(-c2ccc(OC)cc2)cs1 | 2 (≈ 6.91 µM)
CCCCCC/C(C)=N/Nc1nc(-c2ccc(OC)cc2)cs1 | 8 (≈ 24.1 µM)
